Reference: ChEMBL document CHEMBL5715960, “Epigenetic Co-Deregulation of EZH2/TET1 is a Senescence-Countering, Actionable Vulnerability in Triple-Negative Breast Cancer” (Theranostics, 2019)
Activity calls are given as the source filed them. The calls are words filed in the database; no cut-off is given here.

Columns and labels:
BT-474 [1] = test: Antiproliferative activity in human BT-474 cells assessed as increase in SA-beta-gal positive cells at 2 uM for 5 days by SA-beta-gal staining analysis; format: toxicity, cell-based; conditions: bt-474, 120 h, time 5 day
How it was run: (§1)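 GSK343 2 µM or DMSO for 5 days, then chromogenic SA-β-gal staining and counting of positive cells. Triplicate; mean ± SD.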

MDA-MB-436 [2] = test: Downregulation of E2F1 in human MDA-MB-436 cells at 2 uM for 2 days by immunoblot analysis; format: functional, cell-based; conditions: time 2.0 day
MDA-MB-436 [3] = test: Effect on human MDA-MB-436 cells expressing shTET1 assessed as increase in p53 cascade by immunoblot analysis; format: functional, cell-based
MCF7 [4] = test: Upregulation of TP53 gene in human MCF7 cells at 2 uM by qRT-PCR analysis; format: functional, cell-based
How it was run: (§2)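 Relative transcript levels measured by qRT-PCR in cells treated with 2 µM inhibitor, normalised to DMSO-treated control cells. Triplicate experiments unless stated otherwise; mean ± SD reported; unpaired two-tailed Student's t-test at p < 0.05.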

MDA-MB-436 [5] = test: Effect on human MDA-MB-436 cells expressing shTET1 assessed as reduction in PCNA by immunoblot analysis; format: functional, cell-based
MDA-MB-231 [6] = test: Antiproliferative activity against human MDA-MB-231 cells assessed as downregulation of PCNA by immunoblot analysis; format: functional, cell-based
How it was run: (§3)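 Cells exposed to GSK343 at 2 µM (standard level unless stated otherwise), lysed and immunoblotted; α-tubulin and total H3 as loading controls.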

SK-BR-3 = test: Antiproliferative activity in human SK-BR-3 cells assessed as increase in SA-beta-gal positive cells at 2 uM for 5 days by SA-beta-gal staining analysis; format: toxicity, cell-based; conditions: sk-br-3, 120 h, time 5 day; how it was run: as §1
MDA-MB-436 [7] = test: Upregulation of CDKN1A gene in human MDA-MB-436 cells at 2 uM by qRT-PCR analysis; format: functional, cell-based; how it was run: as §2
MDA-MB-231 [8] = test: Induction of apoptosis in human MDA-MB-231 cells assessed as increase in accumulation of cells at G1 phase in presence of adriamycin by BrdU/PI-based cell cycle analysis; format: functional
How it was run: (§4)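 Cell cycle by BrdU/PI staining and flow cytometry, giving G1, S and G2 fractions. Cells received 0.005 µg/ml adriamycin with or without 2 µM GSK343, or DMSO. Mean ± SD.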

MDA-MB-231 [9] = test: Antiproliferative activity against human MDA-MB-231 cells assessed as increase in cell death at 10 uM for 2 days by Guava viacount assay; format: functional, cell-based; conditions: time 2.0 day
How it was run: (§5)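 Cells plated at 2 × 10^4 (24-well) or 1 × 10^5 (12-well), exposed to a range of GSK343 concentrations for 2 days against DMSO solvent control; cell number and viability read by Guava ViaCount flow cytometry, relative to DMSO. Triplicate; mean ± SD.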

MDA-MB-231 [10] = test: Downregulation of EZH2 transcription in human MDA-MB-231 cells at 2 uM for 2 days by immunoblot analysis; format: functional, cell-based; conditions: time 2.0 day
MDA-MB-231 [11] = test: Effect on human MDA-MB-231 cells assessed as increase in TET1 protein level by qRT-PCR analysis
MCF7 [12] = test: Effect on human MCF7 cells assessed as increase in TET3 transcription by qRT-PCR analysis; format: functional, cell-based
How it was run: (§6)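 qRT-PCR of TET1, TET2 and TET3 transcripts in breast cancer cells exposed to GSK343 (2 µM unless otherwise indicated), shown relative to DMSO-treated cells. Mean ± SD, triplicate unless stated.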

MDA-MB-436 [13] = test: Effect on human MDA-MB-436 cells assessed as increase in TET1 protein level by qRT-PCR analysis
MDA-MB-436 [14] = test: Effect on human MDA-MB-436 cells expressing shTET1 assessed as reduction in cyclinA by immunoblot analysis; format: functional, cell-based
MDA-MB-231 [15] = test: Upregulation of […] signalling in human MDA-MB-231 cells at 2 uM for 2 days by immunoblot analysis; format: functional, cell-based; conditions: time 2.0 day
MDA-MB-436 [16] = test: Effect on human MDA-MB-436 cells assessed as increase in TET1 transcription by qRT-PCR analysis; format: functional, cell-based; how it was run: as §6
MDA-MB-436 [17] = test: In vivo activation of p53 expression in Crl:NU-Foxn1-nu/nu mouse xenografted with human MDA-MB-436 cells at 5 mg/kg, ip in presence of adriamycin treated for 21 days; format: functional, organism-based; conditions: time 21.0 day
BT-474 [18] = test: Cytotoxicity against human BT-474 cells at 0.5 to 2 uM for 2 days by Guava viacount assay; format: toxicity, cell-based; conditions: bt-474, 48 h, dose 0.5-2 µM, time 2 day; how it was run: as §5
BT-474 [19] = test: Antiproliferative activity against human BT-474 cells assessed as increase in global H3K9me3 expression level by immunoblot analysis; format: toxicity, cell-based; how it was run: as §3
MDA-MB-361 = test: Cytotoxicity against human MDA-MB-361 cells at 0.5 to 2 uM for 2 days by Guava viacount assay; format: toxicity, cell-based; conditions: mda-mb-361, 48 h, dose 0.5-2 µM, time 2 day; how it was run: as §5
MDA-MB-436 [20] = test: Induction of cell cycle arrest in human MDA-MB-436 cells assessed as accumulation of cells at G1 phase measured at 2 uM by BrdU/PI staining based flow cytometric analysis (reference value: 48.3%); format: functional
MDA-MB-436 [21] = test: Effect on human MDA-MB-436 cells assessed as apoptotic phenotype by measuring increase in BAX expression level at 2 uM in presence of adriamycin by immunoblot analysis; format: functional, cell-based
How it was run: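 Immunoblot of cell lysates after 0.05 µg/ml adriamycin alone, with 2 µM GSK343, or DMSO. α-Tubulin and total H3 used as loading controls.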

MDA-MB-436 [22] = test: Antiproliferative activity in human MDA-MB-436 cells assessed as increase in C12FDG based fluorescent SA-beta-gal positive cells at 2 uM in presence of adriamycin by FACS analysis; format: functional, cell-based
How it was run: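 Cells given 0.005 µg/ml adriamycin with or without 2 µM GSK343, or DMSO; SA-β-gal activity detected with C12FDG fluorescent substrate by flow cytometry, reported as percent positive cells. Mean ± SD.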

MDA-MB-436 [23] = test: Induction of apoptosis in human MDA-MB-436 cells assessed as decrease in accumulation of cells at S phase in presence of adriamycin by BrdU/PI-based cell cycle analysis; format: functional; how it was run: as §4
MDA-MB-231 [24] = test: Downregulation of EZH2 in human MDA-MB-231 cells at 2 uM for 2 days by immunoblot analysis; format: functional, cell-based; conditions: time 2.0 day
MCF7 [25] = test: Upregulation of CDKN1A gene in human MCF7 cells at 2 uM by qRT-PCR analysis; format: functional, cell-based; how it was run: as §2
MCF7 [26] = test: Effect on human MCF7 cells assessed as increase in global 5hmc level by dot analysis; format: functional, cell-based
How it was run: (§7)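 Global 5hmC measured by dot blot on genomic DNA from cells given GSK343 or carrying EZH2 knock-down, with DMSO or scrambled shRNA as controls. DNA denatured in 0.1 M NaOH at 99 °C for 5 min, then neutralized with ammonium sulfate pH 7.0. 5 µg spotted, UV-crosslinked, probed with anti-5hmC for 1 h at room temperature, ECL detection, dot intensity quantified. Mean ± SD.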

MDA-MB-231 [27] = test: Antiproliferative activity in human MDA-MB-231 cells expressing shTET1 assessed as increase in SA-beta-gal positive cells by SA-beta-gal staining analysis (reference value: 9+/-1.5%); format: functional
MDA-MB-231 [28] = test: Effect on human MDA-MB-231 cells assessed as increase in global 5hmc level by dot analysis; format: functional, cell-based; how it was run: as §7

CCCc1cc(C)[nH]c(=O)c1CNC(=O)c1cc(-c2ccnc(N3CCN(C)CC3)c2)cc2c1cnn2C(C)C
Activity (BT-474 [1]): Non-Toxic | Activity (MDA-MB-436 [2]): Active | Activity (MDA-MB-436 [3]): inactive | Activity (MCF7 [4]): inactive | Activity (MDA-MB-436 [5]): inactive | Activity (MDA-MB-231 [6]): Active | Activity (SK-BR-3): Non-Toxic | Activity (MDA-MB-436 [7]): Active | Activity (MDA-MB-231 [8]): Active | Activity (MDA-MB-231 [9]): Active | Activity (MDA-MB-231 [10]): Active | Activity (MDA-MB-231 [11]): Active | Activity (MCF7 [12]): inactive | Activity (MDA-MB-436 [13]): Active | Activity (MDA-MB-436 [14]): inactive | Activity (MDA-MB-231 [15]): Active | Activity (MDA-MB-436 [16]): Active | Activity (MDA-MB-436 [17]): Active | Activity (BT-474 [18]): Non-Toxic | Activity (BT-474 [19]): Non-Toxic | Activity (MDA-MB-361): Non-Toxic | Activity (MDA-MB-436 [20]): 71.1% | Activity (MDA-MB-436 [21]): Active | Activity (MDA-MB-436 [22]): Active | Activity (MDA-MB-436 [23]): Active | Activity (MDA-MB-231 [24]): Active | Activity (MCF7 [25]): inactive | Activity (MCF7 [26]): inactive | Activity (MDA-MB-231 [27]): 12.3% | Activity (MDA-MB-231 [28]): Active
